Reference: ChEMBL document CHEMBL1133563, “Development of new hydroxamate matrix metalloproteinase inhibitors derived from functionalized 4-aminoprolines” (J Med Chem, 2000)

Legend:
Stromelysin-1 [1] = molecular target: T1, Stromelysin-1 (Homo sapiens, UniProt P08254); test: In vitro inhibitory activity against matrix metalloprotease -3 (stromelysin)
Matrilysin = molecular target: T2, Matrilysin (Homo sapiens, UniProt P09237); test: In vitro inhibitory activity against matrix metalloprotease-7 (matrilysin, MMP-7)
T2 sequence (P09237 whole entry): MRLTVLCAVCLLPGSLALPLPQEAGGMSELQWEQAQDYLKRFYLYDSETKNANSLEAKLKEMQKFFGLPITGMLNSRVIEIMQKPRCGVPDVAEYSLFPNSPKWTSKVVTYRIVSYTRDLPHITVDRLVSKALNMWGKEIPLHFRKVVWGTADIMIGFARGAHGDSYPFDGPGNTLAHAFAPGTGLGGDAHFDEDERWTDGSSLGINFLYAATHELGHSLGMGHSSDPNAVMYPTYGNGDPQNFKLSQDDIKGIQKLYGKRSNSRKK
Summary of the method: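 Human recombinant truncated enzymes, final MMP-1 8 nM, MMP-3 16 nM, MMP-7 2 nM. Quenched-fluorescence assay with Mca-Pro-Leu-Gly-Leu-Dpa-Ala-Arg-NH₂ (4 µM) in 50 mM Tris pH 7.5, 0.2 M NaCl, 5 mM CaCl₂, 0.02% Brij-35 at 25 °C. Fluorescence (ex 328/em 393 nm) read kinetically for 30 min.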

Interstitial collagenase = molecular target: T3, Interstitial collagenase (Homo sapiens, UniProt P03956); test: In vitro inhibitory activity against matrix metalloprotease -1 (collagenase-1)
T3 sequence (P03956 whole entry): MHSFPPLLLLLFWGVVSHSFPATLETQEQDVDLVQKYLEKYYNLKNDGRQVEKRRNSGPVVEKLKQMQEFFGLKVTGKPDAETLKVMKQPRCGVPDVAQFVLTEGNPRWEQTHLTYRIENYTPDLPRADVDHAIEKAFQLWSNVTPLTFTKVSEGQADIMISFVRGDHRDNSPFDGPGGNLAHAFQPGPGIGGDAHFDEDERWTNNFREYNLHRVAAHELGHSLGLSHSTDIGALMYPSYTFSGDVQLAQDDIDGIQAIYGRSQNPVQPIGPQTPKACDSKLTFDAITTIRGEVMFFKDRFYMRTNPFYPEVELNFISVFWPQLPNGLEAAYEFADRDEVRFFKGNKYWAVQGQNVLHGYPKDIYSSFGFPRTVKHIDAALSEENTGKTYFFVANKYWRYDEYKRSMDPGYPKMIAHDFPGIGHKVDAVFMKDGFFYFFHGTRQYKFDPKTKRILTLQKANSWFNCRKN

[2] = molecular target: 72 kDa type IV collagenase (Homo sapiens, UniProt P08253); test: In vitro inhibitory activity against matrix metalloprotease -2 (gelatinase-A)
Collagenase 3 [3] = molecular target: T4, Collagenase 3 (Homo sapiens, UniProt P45452)
Rattus norvegicus = species on record: Rattus norvegicus; test: Time over 100 ng/ml in fasted rats; conditions: in vivo
Collagenase 3 [4] = molecular target: T4, Collagenase 3; test: In vitro inhibitory activity against human recombinant matrix metalloprotease-13 (collagenase-3)
Stromelysin-1 [5] = molecular target: T1, Stromelysin-1; test: Inhibition of matrix metalloprotease-3 (stromelysin)
Summary of the method: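 Human recombinant truncated MMP-3 (E. coli-expressed), 16 nM final, with fluorogenic substrate Mca-Pro-Leu-Gly-Leu-Dpa-Ala-Arg-NH₂ at 4 µM, 25 °C, in 50 mM Tris pH 7.5, 0.2 M NaCl, 5 mM CaCl₂, 0.02% Brij-35.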

[6] = Mean (%CV) PK parameters for Vdss(mL/kg).; assay type: ADME, organism-based; conditions: rat, in vivo; read-out: Vdss
Summary of the method: (§1)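 Single-compound study in male Sprague-Dawley rats, dosed intravenously and orally in a parallel-group design. Parameters were derived from mean plasma concentration-time profiles.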

[7] = Mean (%CV) PK parameters for CL(mL/min/kg).; assay type: ADME, organism-based; conditions: rat, in vivo; summary of the method: as §1
[8] = Pharmacokinetic half time was determined intravenously in rats.; assay type: ADME, organism-based; conditions: rat, in vivo, iv; summary of the method: as §1
[9] = Oral bioavailability measured by the ratio of […] area under concentration.; assay type: ADME, organism-based; conditions: rat, in vivo; summary of the method: as §1
[10] = Compound demonstarted an oral bioavailability of […]% with the half-life time as given in rats.; assay type: ADME, organism-based; conditions: rat, in vivo
Collagenase 3 [11] = molecular target: T4, Collagenase 3; remark: listed apart in the source

T1 sequence (P08254 whole entry): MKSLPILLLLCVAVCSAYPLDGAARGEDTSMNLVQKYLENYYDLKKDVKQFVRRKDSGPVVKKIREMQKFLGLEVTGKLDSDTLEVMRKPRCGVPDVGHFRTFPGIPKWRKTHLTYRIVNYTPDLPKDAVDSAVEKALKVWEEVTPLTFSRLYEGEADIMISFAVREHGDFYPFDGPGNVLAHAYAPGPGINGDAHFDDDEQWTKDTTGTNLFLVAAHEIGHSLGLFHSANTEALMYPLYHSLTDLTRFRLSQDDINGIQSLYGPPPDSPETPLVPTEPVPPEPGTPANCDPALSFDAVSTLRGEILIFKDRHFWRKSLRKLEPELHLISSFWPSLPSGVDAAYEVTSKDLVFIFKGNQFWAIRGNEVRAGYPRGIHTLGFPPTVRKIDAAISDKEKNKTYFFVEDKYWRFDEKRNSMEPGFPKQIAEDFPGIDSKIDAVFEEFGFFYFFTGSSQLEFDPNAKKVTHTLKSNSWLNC
Chain of 72 kDa type IV collagenase (P08253 whole entry): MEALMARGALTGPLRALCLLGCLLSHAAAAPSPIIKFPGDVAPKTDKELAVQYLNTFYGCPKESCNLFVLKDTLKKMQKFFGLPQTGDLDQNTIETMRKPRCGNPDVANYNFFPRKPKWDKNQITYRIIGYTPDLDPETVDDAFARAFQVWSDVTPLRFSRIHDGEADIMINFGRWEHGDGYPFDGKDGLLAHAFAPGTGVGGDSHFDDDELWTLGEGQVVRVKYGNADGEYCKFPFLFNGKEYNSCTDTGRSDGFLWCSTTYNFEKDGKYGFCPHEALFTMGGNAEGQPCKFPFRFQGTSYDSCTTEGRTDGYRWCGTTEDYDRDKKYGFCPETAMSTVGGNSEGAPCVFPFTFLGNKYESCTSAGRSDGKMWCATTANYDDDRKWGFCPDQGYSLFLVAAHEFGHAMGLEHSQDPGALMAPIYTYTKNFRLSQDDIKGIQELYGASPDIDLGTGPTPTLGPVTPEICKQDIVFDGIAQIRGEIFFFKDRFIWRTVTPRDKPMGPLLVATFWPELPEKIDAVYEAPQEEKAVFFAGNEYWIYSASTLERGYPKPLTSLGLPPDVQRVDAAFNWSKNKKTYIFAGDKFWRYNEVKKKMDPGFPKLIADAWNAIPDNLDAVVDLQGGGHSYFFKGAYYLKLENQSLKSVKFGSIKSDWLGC

IC50 (Collagenase 3 [4]) [nM] | Compound | IC50 (Stromelysin-1 [1]) [nM] | IC50 (Matrilysin) [nM] | IC50 (Interstitial collagenase) [nM] | IC50 [2] [nM] | IC50 (Collagenase 3 [3]) [nM] | Time over 100ng/ml (Rattus norvegicus) [h] | IC50 (Stromelysin-1 [5]) [nM] | Vd [6] [L/kg] | clearance [7] [mL/min/kg] | half-life [8] [h] | bioavailability [9] [%] | half-life [10] [h] | IC50 (Collagenase 3 [11]) [nM]
 | COCCOc1ccc(S(=O)(=O)N2C[C@@H](N3C(=O)CN(C)C3=O)C[C@@H]2C(=O)NO)cc1 | 26 | 9100 | 1800 | 1 | 4.4 | 0 |  |  |  |  |  |  | 
 | CCCCOc1ccc(S(=O)(=O)N2C[C@@H](N3CCS(=O)(=O)CC3)C[C@@H]2C(=O)NO)cc1 | 12 | 3400 | > 1000 | 7 | 0.9 |  |  |  |  |  |  |  | 
1 | CCCOc1ccc(S(=O)(=O)N2C[C@@H](N3CCOCC3)C[C@@H]2C(=O)NO)cc1 | 7 | 16500 | 490 |  |  | 4.5 |  |  |  |  |  |  | 
 | CCCCOc1ccc(S(=O)(=O)N2C[C@@H](N3C(=O)CN(C)C3=O)C[C@@H]2C(=O)NO)cc1 |  | 1600 |  |  |  | 0 | 2 |  |  |  |  |  | 
1 | CCCN(C(=O)[C@H](C)O)[C@H]1C[C@H](C(=O)NO)N(S(=O)(=O)c2ccc(OC)cc2)C1 | 2 | 8500 | 87 | 0.7 |  |  |  |  |  |  |  |  | 
 | CCCCOc1ccc(S(=O)(=O)N2C[C@@H](N3C(=O)NC(C)(C)C3=O)C[C@@H]2C(=O)NO)cc1 | 3 | 450 | 780 | 2 | < 0.5 |  |  |  |  |  |  |  | 
 | CCCCOc1ccc(S(=O)(=O)N2C[C@@H](N3CCOCC3)C[C@@H]2C(=O)NO)cc1 | 5 | 5400 | 920 | 4 | 0.6 | 3.5 |  | 0.408 | 30 | 0.4 | 6 | 1.7 | 
0.8 | CCCN([C@H]1C[C@H](C(=O)NO)N(S(=O)(=O)c2ccc(OC)cc2)C1)S(C)(=O)=O | 10 | 920 | 33 | 0.8 |  |  |  |  |  |  |  |  | 
5 | COc1ccc(S(=O)(=O)N2C[C@@H](N)C[C@@H]2C(=O)NO)cc1 | 23 | 4300 | 250 | 6 |  |  |  |  |  |  |  |  | 
 | CCCN(C(=O)[C@@H](O)CCc1ccccc1)[C@H]1C[C@H](C(=O)NO)N(S(=O)(=O)c2ccc(OC)cc2)C1 | 12 |  | 260 | 0.6 |  |  |  |  |  |  |  |  | 0.5

Compound | IC50 (Collagenase 3 [4]) [nM] | IC50 (Stromelysin-1 [1]) [nM] | IC50 (Matrilysin) [nM] | IC50 (Interstitial collagenase) [nM] | IC50 [2] [nM] | IC50 (Collagenase 3 [3]) [nM] | Time over 100ng/ml (Rattus norvegicus) [h] | IC50 (Stromelysin-1 [5]) [nM] | Vd [6] [L/kg] | clearance [7] [mL/min/kg] | half-life [8] [h] | bioavailability [9] [%] | half-life [10] [h] | IC50 (Collagenase 3 [11]) [nM]
COc1ccc(S(=O)(=O)N2C[C@@H](N(Cc3cccnc3)S(C)(=O)=O)C[C@@H]2C(=O)NO)cc1 | 1 | 6 | 2700 | 74 | 2 |  | 0 |  |  |  |  |  |  | 
C=CCN1CC(=O)N([C@H]2C[C@H](C(=O)NO)N(S(=O)(=O)c3ccc(OCCCC)cc3)C2)C1=O | 0.4 | 7 | 1000 | 480 |  |  | 4 |  |  |  |  |  |  | 
COc1ccc(S(=O)(=O)N[C@H]2C[C@H](C(=O)NO)N(S(=O)(=O)c3ccc(OC)cc3)C2)cc1 | 2 | 36 | 3000 | 350 | 3 |  |  |  |  |  |  |  |  | 
